Active and inactive are the calls of the source. No cut-off for these calls is given here.
Assays:
[1] = target: G-protein coupled receptor 68 (Mus musculus) (UniProt Q8BFQ3); experiment: (§1) Positive allosteric modulation of mouse GPR68 expressed in HEK293T cells co-expressing Gs assessed as stimulation of proton-mediated cAMP production by measuring efficacy cooperativity in HBSS buffer containing pH 6.8 to 8.2 HEPES/pH 8.3 to 8.6 TAPS measured after 20 to 30 mins in presence of PDE inhibitor Ro 20-1724 by luciferase-glo reporter gene assay; type: functional, cell-based
In short: (§2)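 α, β and KB obtained by fitting proton responses with and without modulator to the standard allosteric operational model. Overall index is log(αβ/KB). Values are mean ± SEM from ≥3 independent assays, each run in triplicate or quadruplicate.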

[2] = target: G-prodeshotein coupled receptor 4 (Homo sapiens) (UniProt P46093); experiment: as §1, with “human GPR4” for “mouse GPR68”, “at higher concentration” for “by measuring efficacy cooperativity”; type: functional, cell-based
In short: (§3)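 Transient co-transfection of HEK293T with receptor and GloSensor plasmids using PEI, overnight, then replated in DMEM + 1% dFBS for 6–24 h. Luciferin 3.5 mM loaded for 1 h at 37 °C in HBSS/20 mM TAPS, pH 8.40. Proton series: Ca/Mg-free HBSS with MES (pH 5.60–6.70), HEPES (6.80–8.20) or TAPS (8.30–8.60), plus 10 μM Ro 20-1724. BSA 1 mg/mL added where solubility required. Luminescence read at 20–30 min. At least six 16-point proton curves across modulator concentrations, quadruplicate, ≥3 independent assays.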

[3] = target: G-protein coupled receptor 68 (Homo sapiens) (UniProt Q15743); experiment: as §1, with “human” for “mouse”; type: functional, cell-based; in short: as §3
[4] = target: G-protein coupled receptor 68 (Homo sapiens) (UniProt Q15743); experiment: as §1, with “human” for “mouse”, “allosteric index” for “efficacy cooperativity”; type: functional, cell-based; in short: as §3
[5] = target: G-protein coupled receptor 68 (Homo sapiens) (UniProt Q15743); experiment: as §1, with “human” for “mouse”, “allosteric affinity” for “efficacy”; type: functional, cell-based; in short: as §3
[6] = target: T1, Atypical chemokine receptor 3 (Homo sapiens, UniProt P25106); experiment: Agonist activity at human ACKR3 expressed in HTLA cells assessed as stimulation of beta-arrestin recruitment at 1 uM incubated for 16 to 20 hrs by bright-glo luminescence assay; type: cell-based
[7] = target: T2, 5-hydroxytryptamine receptor 2B (Homo sapiens, UniProt P41595); experiment: Displacement of [3H]LSD from recombinant human 5HT2B stably expressed in HEK cell membranes incubated for 90 mins under dark condition by microbeta scintillation counting analysis
[8] = target: T2, 5-hydroxytryptamine receptor 2B; experiment: Agonist activity at human 5HT2B receptor expressed in Flp-In-HEK cells co-expressing Gq assessed as stimulation of calcium mobilization measured for 2 mins by fluo-4 calcium dye-based FLIPR assay; type: functional, cell-based
In short: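 HEK293 cells stably expressing 5-HT2B, seeded overnight (16–20 h) on poly-L-Lys in DMEM + 1% dFBS. Fluo-4 Direct dye loaded for 1 h at 37 °C in HBSS/20 mM HEPES/2.5 mM probenecid, pH 7.40. Drug diluted in buffer with 1 mg/mL BSA and 0.1 mg/mL ascorbic acid. Fluorescence read for 2 min; peak fold of basal within the first minute.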

[9] = target: T2, 5-hydroxytryptamine receptor 2B; experiment: Antagonist activity at human 5HT2B receptor expressed in Flp-In-HEK cells co-expressing Gq assessed as inhibition of 5HT-induced stimulation of calcium mobilization preincubated for 10 mins followed by 5HT addition by fluo-4 calcium dye-based FLIPR assay; type: functional, cell-based
[10] = target: G-protein coupled receptor 68 (Mus musculus) (UniProt Q8BFQ3); experiment: as §1, with “allosteric affinity” for “efficacy”; type: functional, cell-based; in short: as §2
[11] = target: G-protein coupled receptor 68 (Mus musculus) (UniProt Q8BFQ3); experiment: as §1, with “allosteric index” for “efficacy cooperativity”; type: functional, cell-based; in short: as §2
[12] = target: T1, Atypical chemokine receptor 3; experiment: Agonist activity at human ACKR3 expressed in HTLA cells assessed as stimulation of beta-arrestin recruitment incubated for 16 to 20 hrs by bright-glo luminescence assay; type: cell-based
In short: (§4)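 Tango arrestin assay in HTLA cells transfected with receptor DNA overnight in DMEM + 10% FBS, then replated on poly-L-Lys in DMEM + 1% dFBS. Drugs added 6 h later and incubated overnight (16–20 h). Medium removed, Bright-Glo added, luminescence counted.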

[13] = target: G-protein coupled receptor 65 (Homo sapiens) (UniProt Q8IYL9); experiment: as §1, with “human GPR65” for “mouse GPR68”, “at higher concentration” for “by measuring efficacy cooperativity”; type: functional, cell-based; in short: as §3
[14] = target: G-protein coupled receptor 65 (Homo sapiens) (UniProt Q8IYL9); experiment: as §1, with “human GPR65” for “mouse GPR68”, “production” for “production by measuring efficacy cooperativity”; type: functional, cell-based; in short: as §3
[15] = target: G-protein coupled receptor 68 (Homo sapiens) (UniProt Q15743); experiment: as §1, with “human” for “mouse”, “production” for “production by measuring efficacy cooperativity”; type: functional, cell-based; in short: as §3
[16] = target: G-prodeshotein coupled receptor 4 (Homo sapiens) (UniProt P46093); experiment: as §1, with “human GPR4” for “mouse GPR68”, “production” for “production by measuring efficacy cooperativity”; type: functional, cell-based; in short: as §3
[17] = target: G-protein coupled receptor 68 (Homo sapiens) (UniProt Q15743); experiment: as §1, with “human” for “mouse”, “allosteric binding affinity” for “efficacy cooperativity”; type: functional, cell-based; in short: as §3
[18] = target: T3, Melatonin receptor type 1B (Homo sapiens, UniProt P49286); experiment: Agonist activity at human MT2 receptor expressed in HTLA cells assessed as stimulation of beta-arrestin recruitment incubated for 16 to 20 hrs by bright-glo luminescence assay; type: cell-based; in short: as §4
T3 sequence (P49286 whole entry): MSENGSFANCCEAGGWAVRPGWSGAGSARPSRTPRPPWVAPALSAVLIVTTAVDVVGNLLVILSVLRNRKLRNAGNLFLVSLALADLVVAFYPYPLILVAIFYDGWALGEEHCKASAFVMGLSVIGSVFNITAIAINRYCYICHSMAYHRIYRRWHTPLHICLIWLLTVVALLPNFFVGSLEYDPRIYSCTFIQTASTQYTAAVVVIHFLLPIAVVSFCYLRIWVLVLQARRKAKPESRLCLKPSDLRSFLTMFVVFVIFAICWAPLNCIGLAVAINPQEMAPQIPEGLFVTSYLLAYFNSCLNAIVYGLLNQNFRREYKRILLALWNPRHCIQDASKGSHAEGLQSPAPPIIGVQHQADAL

[19] = Drug uptake in Swiss albino mouse plasma at 25 mg/kg, ip administered as single dose measured up to 2 hrs; type: ADME, organism-based; conditions: in vivo
[20] = Drug uptake in Swiss albino mouse brain at 25 mg/kg, ip administered as single dose measured up to 2 hrs; type: ADME, organism-based; conditions: in vivo
[21] = Drug uptake in Swiss albino mouse brain at 25 mg/kg, ip administered as single dose measured after 0.5 hrs; type: ADME, organism-based; conditions: read-out: Drug uptake
[22] = target: T4, Melatonin receptor type 1B (Homo sapiens) (UniProt P49286); experiment: Agonist activity at human MT2 receptor expressed in HTLA cells assessed as stimulation of beta-arrestin recruitment at 1 uM incubated for 16 to 20 hrs by bright-glo luminescence assay; type: cell-based
T4 sequence (whole entry): T3 sequence (P49286 whole entry)

[23] = Drug uptake in Swiss albino mouse plasma at 25 mg/kg, ip administered as single dose measured after 0.5 hrs; type: ADME, organism-based
[24] = target: T5, Melatonin receptor type 1A (Homo sapiens, UniProt P48039); experiment: Agonist activity at human MT1 receptor expressed in HTLA cells assessed as stimulation of beta-arrestin recruitment incubated for 16 to 20 hrs by bright-glo luminescence assay; type: cell-based; in short: as §4
[25] = target: T4, Melatonin receptor type 1B (Homo sapiens); experiment: Agonist activity at human MT2 receptor expressed in HTLA cells assessed as stimulation of beta-arrestin recruitment incubated for 16 to 20 hrs by bright-glo luminescence assay relative to control; type: cell-based; in short: as §4
[26] = Toxicity in Swiss albino mouse assessed as effect on clinical parameter at 25 mg/kg, ip administered as single dose; type: organism-based; conditions: in vivo
[27] = target: T5, Melatonin receptor type 1A; experiment: Agonist activity at human MT1 receptor expressed in HTLA cells assessed as stimulation of beta-arrestin recruitment at 1 uM incubated for 16 to 20 hrs by bright-glo luminescence assay; type: cell-based
Adenosine receptor A2a [28] = target: T6, Adenosine receptor A2a (Homo sapiens, UniProt P29274); experiment: Displacement of [3H]ZM241385 from recombinant human A2A receptor incubated for 90 mins under dark condition by microbeta scintillation method
Adenosine receptor A2a [29] = target: T6, Adenosine receptor A2a; experiment: Antagonist activity at recombinant human A2A receptor expressed in HEK293T cells co-expressing Gs assessed as inhibition of NECA-stimulated cAMP accumulation preincubated for 15 mins followed by NECA addition and measured after 15 mins by Glosensor chemiluminescence assay; type: functional, cell-based
Adenosine receptor A2a [30] = target: T6, Adenosine receptor A2a; experiment: Inverse agonist activity at recombinant human A2A receptor expressed in HEK293T cells co-expressing Gs assessed as decrease in cAMP accumulation measured after 15 mins by Glosensor chemiluminescence assay; type: functional, cell-based
Adenosine receptor A2a [31] = target: T6, Adenosine receptor A2a; experiment: Agonist activity at recombinant human A2A receptor expressed in HEK293T cells co-expressing Gs assessed as stimulation of cAMP accumulation measured after 15 mins by Glosensor chemiluminescence assay; type: functional, cell-based

T1 sequence (P25106 whole entry): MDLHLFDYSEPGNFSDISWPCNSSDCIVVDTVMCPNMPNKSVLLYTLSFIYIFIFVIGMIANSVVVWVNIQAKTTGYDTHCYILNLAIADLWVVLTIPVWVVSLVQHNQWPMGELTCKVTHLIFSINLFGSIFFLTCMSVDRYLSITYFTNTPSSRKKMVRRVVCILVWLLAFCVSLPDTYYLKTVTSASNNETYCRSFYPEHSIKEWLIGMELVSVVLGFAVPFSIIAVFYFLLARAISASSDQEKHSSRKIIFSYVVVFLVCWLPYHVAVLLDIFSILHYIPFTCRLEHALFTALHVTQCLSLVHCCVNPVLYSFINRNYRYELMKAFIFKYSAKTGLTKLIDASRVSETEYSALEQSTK
T6 sequence (P29274 whole entry): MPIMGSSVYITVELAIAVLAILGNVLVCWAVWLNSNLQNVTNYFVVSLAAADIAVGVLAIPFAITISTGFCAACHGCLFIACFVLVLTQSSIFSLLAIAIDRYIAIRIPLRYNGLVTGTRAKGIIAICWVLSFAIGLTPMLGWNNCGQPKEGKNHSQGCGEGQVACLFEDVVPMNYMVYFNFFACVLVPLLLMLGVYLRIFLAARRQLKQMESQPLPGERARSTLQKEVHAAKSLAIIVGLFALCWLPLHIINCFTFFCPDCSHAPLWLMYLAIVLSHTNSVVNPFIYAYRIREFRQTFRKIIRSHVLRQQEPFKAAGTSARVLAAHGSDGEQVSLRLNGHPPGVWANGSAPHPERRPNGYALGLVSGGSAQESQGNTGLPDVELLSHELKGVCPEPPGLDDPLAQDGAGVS
Chain of G-protein coupled receptor 65 (Homo sapiens) (Q8IYL9 whole entry): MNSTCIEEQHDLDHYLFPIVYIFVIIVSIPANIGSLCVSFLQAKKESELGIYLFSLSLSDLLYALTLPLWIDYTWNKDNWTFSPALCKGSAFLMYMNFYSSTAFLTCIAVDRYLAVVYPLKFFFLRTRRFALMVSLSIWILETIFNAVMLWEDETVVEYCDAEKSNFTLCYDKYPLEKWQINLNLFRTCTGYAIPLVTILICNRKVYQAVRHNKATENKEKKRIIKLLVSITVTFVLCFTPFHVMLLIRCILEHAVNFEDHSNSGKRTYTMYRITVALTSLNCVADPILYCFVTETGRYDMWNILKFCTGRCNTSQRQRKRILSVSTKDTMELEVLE
T5 sequence (P48039 whole entry): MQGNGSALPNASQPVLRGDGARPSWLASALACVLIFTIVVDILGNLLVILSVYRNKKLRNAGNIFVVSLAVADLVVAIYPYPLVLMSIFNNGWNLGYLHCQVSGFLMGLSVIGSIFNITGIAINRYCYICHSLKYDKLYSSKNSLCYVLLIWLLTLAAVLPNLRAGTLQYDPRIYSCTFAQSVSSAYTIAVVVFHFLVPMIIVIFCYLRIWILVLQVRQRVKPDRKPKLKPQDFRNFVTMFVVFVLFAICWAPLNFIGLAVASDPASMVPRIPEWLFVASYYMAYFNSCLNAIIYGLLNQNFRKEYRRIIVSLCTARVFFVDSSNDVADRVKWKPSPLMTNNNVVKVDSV
Chain of G-prodeshotein coupled receptor 4 (Homo sapiens) (P46093 whole entry, looked up): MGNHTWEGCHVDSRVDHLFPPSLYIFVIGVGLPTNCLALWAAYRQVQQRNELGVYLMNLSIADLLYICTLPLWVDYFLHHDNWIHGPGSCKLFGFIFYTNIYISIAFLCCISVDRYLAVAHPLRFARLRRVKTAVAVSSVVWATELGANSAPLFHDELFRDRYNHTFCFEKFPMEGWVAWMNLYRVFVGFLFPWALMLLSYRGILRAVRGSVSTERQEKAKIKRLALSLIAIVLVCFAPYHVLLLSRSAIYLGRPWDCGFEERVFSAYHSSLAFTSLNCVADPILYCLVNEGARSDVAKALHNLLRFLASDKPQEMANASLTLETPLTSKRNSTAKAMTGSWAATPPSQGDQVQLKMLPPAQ
T2 sequence (P41595 whole entry): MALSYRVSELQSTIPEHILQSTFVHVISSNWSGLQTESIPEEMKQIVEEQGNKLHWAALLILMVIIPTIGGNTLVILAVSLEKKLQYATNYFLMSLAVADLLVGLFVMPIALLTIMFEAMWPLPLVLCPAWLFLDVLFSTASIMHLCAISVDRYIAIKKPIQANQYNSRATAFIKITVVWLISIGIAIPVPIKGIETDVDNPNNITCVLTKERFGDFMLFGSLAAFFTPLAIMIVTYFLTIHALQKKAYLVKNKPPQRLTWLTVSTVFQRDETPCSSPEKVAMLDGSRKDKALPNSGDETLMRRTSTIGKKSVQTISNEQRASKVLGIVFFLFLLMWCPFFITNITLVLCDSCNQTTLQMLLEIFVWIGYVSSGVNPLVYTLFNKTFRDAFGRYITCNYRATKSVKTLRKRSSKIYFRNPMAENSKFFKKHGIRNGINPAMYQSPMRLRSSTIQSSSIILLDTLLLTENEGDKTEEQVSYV
Chain of G-protein coupled receptor 68 (Homo sapiens) (Q15743 whole entry): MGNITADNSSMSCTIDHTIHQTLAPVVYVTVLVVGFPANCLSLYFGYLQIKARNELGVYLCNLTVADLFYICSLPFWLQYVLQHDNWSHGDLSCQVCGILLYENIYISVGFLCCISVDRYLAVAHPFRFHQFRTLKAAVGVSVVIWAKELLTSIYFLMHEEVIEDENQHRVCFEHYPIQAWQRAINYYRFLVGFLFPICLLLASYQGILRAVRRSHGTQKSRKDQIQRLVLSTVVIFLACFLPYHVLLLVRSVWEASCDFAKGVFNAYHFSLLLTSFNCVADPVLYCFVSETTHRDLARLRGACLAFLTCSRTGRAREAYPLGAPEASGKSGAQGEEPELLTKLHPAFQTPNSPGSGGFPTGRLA
Chain of G-protein coupled receptor 68 (Mus musculus) (Q8BFQ3 whole entry): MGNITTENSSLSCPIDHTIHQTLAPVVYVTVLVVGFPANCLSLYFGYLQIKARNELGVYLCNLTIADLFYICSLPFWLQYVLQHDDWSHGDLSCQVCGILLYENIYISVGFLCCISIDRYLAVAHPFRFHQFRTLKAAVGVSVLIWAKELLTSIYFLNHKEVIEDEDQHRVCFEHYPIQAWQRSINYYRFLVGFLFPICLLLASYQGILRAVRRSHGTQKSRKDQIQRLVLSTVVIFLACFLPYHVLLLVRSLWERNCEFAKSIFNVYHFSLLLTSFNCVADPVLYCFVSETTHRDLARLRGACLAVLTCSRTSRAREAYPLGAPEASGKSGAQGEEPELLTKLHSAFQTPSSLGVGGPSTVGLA

SMILES | log(activity) [1] | Activity [2] | log(activity) [3] | Activity index [4] | log(activity) [5] | Activity [6] | Ki ([7]; read-out: Ki) | Ki ([7]; read-out: pKi (converted)) | Activity [8] | Ki [9] | log(activity) [10] | Activity index [11] | Activity [13] | Activity [14] | Activity_index [4] | Activity [15] | Activity [16] | pKb [17] | further results
Nc1nc(NCCCc2ccccc2)nc(-c2cc(Cl)ccc2CO)n1 | 0.13 | inactive | 0.01 | 6.38 | 1.03 | Active | 295 nM | 100 to 316 nM | inactive | 212 nM | 0.99 | 5.98 | inactive | – | – | – | – | – | EC50 [12]: 690 nM
Nc1nc(NCCc2ccccc2)nc(-c2cc(Cl)ccc2CO)n1 | 0.13 | inactive | 0.03 | 6.26 | 1.09 | Active | 209 nM | 100 to 316 nM | inactive | 678 nM | 1.06 | 5.92 | inactive | – | – | – | – | – | EC50 [12]: 1700 nM
Nc1nc(NCc2ccccc2)nc(-c2cccc(CO)c2)n1 | – | – | inactive | – | inactive | – | – | – | – | – | – | – | – | inactive | inactive | inactive | inactive | inactive | –
Nc1nc(NCc2ccccc2)nc(-c2ccccc2CO)n1 | 0.04 | – | 0.36 | 5.31 | 0.6 | – | – | – | – | – | 0.8 | 4.97 | – | – | – | Dose-dependent effect | – | – | –
Nc1nc(NCCCCc2ccccc2)nc(-c2ccccc2CO)n1 | 0.08 | – | 0.21 | 6.35 | 0.62 | – | – | – | – | – | 0.91 | 5.89 | – | – | – | – | – | – | –
CC(=O)c1cccc(-c2nc(N)nc(NCc3ccccc3)n2)c1 | – | – | inactive | – | inactive | – | – | – | – | – | – | – | – | inactive | inactive | inactive | inactive | inactive | –
Nc1nc(NCc2ccc(Oc3ccccc3)cc2)nc(-c2c(F)cccc2CO)n1 | 0.09 | inactive | 0.06 | 6.83 | 0.9 | – | 219 nM | 100 to 316 nM | inactive | 310 nM | 1.26 | 6.46 | inactive | – | – | Dose-dependent effect | – | – | EC50 [18]: 540 nM; Kd [18]: 1100 nM; Drug uptake [19]: Active; Drug uptake [20]: Active; concentration at 0.5 h [21]: > 10 µM; Activity [22]: Active; concentration at 0.5 h [23]: > 10 µM; EC50 [24]: 320 nM; Kd [24]: 5900 nM; Emax [25]: 24%; Activity [26]: Non-Toxic; Activity [27]: Active
CN(C)c1nc(NCc2ccccc2)nc(-c2ccccc2CO)n1 | – | – | inactive | – | inactive | – | – | – | – | – | – | – | – | inactive | inactive | inactive | inactive | inactive | –
Nc1nc(NCc2ccc(Cl)cc2)nc(-c2ccccc2CO)n1 | -0.02 | inactive | 0.41 | 6.11 | 0.49 | inactive | – | – | – | – | 1.41 | 5.68 | inactive | – | – | – | – | – | Ki (Adenosine receptor A2a [28]): 300 nM; Ki (Adenosine receptor A2a [29]): 6700 nM; IC50 (Adenosine receptor A2a [30]): 1700 nM; Activity (Adenosine receptor A2a [31]): inactive
